# Publication PMC3321547 (Biochemistry, 2009)
# “Also recorded” adds a separate entry of the source.
# Legend:
# [1] = system: kinesin head domains; details: ref [6], cited from earlier work
# [2] = Sedimentation of single constructs, 25 mM KCl; type: physicochemical; details: A25 buffer, 0.1 mM ATP, 4 °C
# [3] = system: DKH357; assay: Inhibition of basal ATPase of monomeric DKH357; type: biochemical, Drosophila; details: 13.3 µM DKH357
# Procedure, shortened: (§1)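 Heads were Drosophila kinesin residues 1–346 (for the artificial dimer, fused via a TSGG linker to the GCN4-p1 coiled coil) or 1–357. Basal ATPase was run at 25 °C in A25 buffer (pH 6.9) with […], 2 mM PEP and 0.25 mM NADH, coupled to PK/LDH, KCl as indicated. A340 was read, with turbidity correction where needed. Tail-peptide titrations were fit to the quadratic mutual-depletion equation.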
# [4] = target: K346SC; assay: Inhibition of basal ATPase of artificial dimer K346SC; type: biochemical, Drosophila; details: read-out: Kd, inhibition of basal ATPase; 6 µM K346SC monomer (Fig. 3C)
# Procedure, shortened: as §1
# [5] = system: K357SC; assay: Inhibition of artificial dimer K357SC; type: biochemical, Drosophila; details: not shown
# [6] = system: DKH412; assay: Inhibition of mADP release; type: biochemical, Drosophila
# [7] = system: DKH412; assay: Inhibition of basal steady state ATPase of DKH412 head dimer; type: biochemical, Drosophila; details: no added KCl, 7 µM DKH412 monomer
# [8] = system: DKH346; assay: Inhibition of basal ATPase of monomeric DKH346; type: biochemical, Drosophila; details: 6.8 µM DKH346 (Fig. 3C)
# Procedure, shortened: as §1
molecule,measurement,setting,value
Nc1ncnc2c1ncn2[C@@H]1O[C@H](COP(=O)(O)OP(=O)(O)O)[C@@H](O)[C@H]1O [ADP],rate of release as ADP,[1]; basal,~ 0.01 s^−1
Nc1ncnc2c1ncn2[C@@H]1O[C@H](COP(=O)(O)OP(=O)(O)OP(=O)(O)O)[C@@H](O)[C@H]1O [ATP],Km,"[1]; read-out: KM for ATP, basal ATPase, absence of MTs",~2.5 nM
same,net ATP binding and hydrolysis rate,[1],≥ 4e+06 M⁻¹ s⁻¹
DKH412: residues 1 to 412 of Drosophila kinesin with C-terminal HisTag; dimeric head construct,"s20,w, centrifuged alone",[2],5.2 S
"NF910-952: monomeric Drosophila kinesin tail peptide, residues 910-952, non-fusion version obtained by thrombin cleavage",inhibition of monomeric DKH357 (in words),[3],only weakly inhibits; also recorded: not strongly inhibited
same,Kd,[4],330 nM
same,stoichiometry of inhibition of K357SC,[5],half-site stoichiometry
same,maximum extent of inhibition of mADP release,"[6]; 50 mM KCl, 25 °C, pH 6.9, 0.2 µM DKH412",75%
same,maximum inhibition of mADP release,"[6]; no added KCl, A25 buffer pH 6.9, 25 °C, 0.2 µM DKH412",over 80%
same,stoichiometry of inhibition of basal ATPase,[7],1 tail peptide per two head peptides
same,inhibition of monomeric DKH346 (in words),[8],only poorly inhibited
